According to article PMC6175428 (Journal of Clinical Pharmacology, 2018):
Read-outs that look alike come from different tables or passages of the source. Each block holds one compound with its values, some of them ahead of it.

Legend:
[1] = Urine bioanalysis / renal clearance of semaglutide and SNAC; type: in vivo, human; conditions: for CLR (renal clearance): SNAC after 10th dose, geometric mean (CV)
In short: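 Urine was collected before dosing on day 1 and in fractions after the day-10 dose (0–4, 4–8, 16–24 and 24–36 h) and stored at −20°C. 1% Triton X-100 was added at 1 part per 9 parts urine. Semaglutide and SNAC were measured by the plasma LC-MS/MS assays, with ranges corrected by a factor of 1.111. Renal clearance was reported as the geometric mean (CV) per hepatic function group.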

[2] = type: in vivo, human; conditions: for CL/F (total apparent clearance): SNAC after 10th dose, geometric mean (CV)
In short: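 Adults with hepatic function graded by Child-Pugh took one oral tablet daily for 10 days: 5 mg for 5 days, then 10 mg for 5 days. Each tablet held 300 mg SNAC and was taken with 120 mL water after a ≥6 h fast. Plasma was sampled within 24 h after dosing on days 1 and 10 into K3-EDTA and stored at −20°C. LC-MS/MS used in-line solid-phase preparation and internal-standard peak area ratios, with an LLOQ of 5.00 ng/mL.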

[3] = tested on: plasma protein; test: Plasma protein binding of SNAC; type: in vitro ADME, human
In short: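 Plasma protein binding measured ex vivo by rapid equilibrium dialysis on blood drawn 30 minutes after the day-10 dose. Subjects with normal hepatic function or mild, moderate or severe hepatic impairment received the oral semaglutide/SNAC co-formulation for 10 consecutive days. Food and liquid were withheld for 30 minutes post-dose. The read-out is the fraction of unbound SNAC per subject, summarised as a median per group.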

[4] = subcutaneous once-daily liraglutide; cited from earlier work
[5] = mild hepatic impairment (n = 12)
[6] = moderate hepatic impairment (n = 12)
[7] = normal hepatic function (n = 24)
[8] = severe hepatic impairment (n = 8)

- CLR (renal clearance) [1, 5]: 0.075 (125.3) L/h
- CLR (renal clearance) [1, 6]: 0.054 (73.98) L/h
- CLR (renal clearance) [1, 7]: 0.076 (109.0) L/h
- CLR (renal clearance) [1, 8]: 0.111 (88.52) L/h
- CL/F (total apparent clearance) [2, 5]: 195.6 (24.2) L/h
- CL/F (total apparent clearance) [2, 6]: 105.1 (63.1) L/h
- CL/F (total apparent clearance) [2, 7]: 275.8 (27.9) L/h
- CL/F (total apparent clearance) [2, 8]: 78.5 (36.4) L/h
- Median tmax of SNAC ([2]; across the 4 hepatic function groups): approximately 0.5 hours
- Accumulation of SNAC ([2]; day 1 vs day 10 exposure, any hepatic function group): No accumulation
- Median fraction of unbound SNAC ([3]; across the hepatic function groups, samples 30 minutes after dosing on day 10): less than 1%
- Plasma protein binding of SNAC ([3]; all subjects across hepatic function groups): more than 99%
Compound: O=C([O-])CCCCCCCNC(=O)c1ccccc1O.[Na+] [SNAC, sodium N‐(8‐[2‐hydroxybenzoyl]amino) caprylate]
- Estimated mean CLR of SNAC, range across groups ([1]; range of estimated means with 95%CI across hepatic function groups): 0.052 [95%CI, 0.036–0.076]–0.096 [95%CI, 0.059–0.157] L/h

- Semaglutide in urine samples ([1]; subjects with normal hepatic function and all hepatic impairment groups): not detected
Compound: CC[C@H](C)[C@H](NC(=O)[C@H](Cc1ccccc1)NC(=O)[C@H](CCC(=O)O)NC(=O)[C@H](CCCCNC(=O)COCCOCCNC(=O)COCCOCCNC(=O)CC[C@H](NC(=O)CCCCCCCCCCCCCCCCC(=O)O)C(=O)O)NC(=O)[C@H](C)NC(=O)[C@H](C)NC(=O)[C@H](CCC(N)=O)NC(=O)CNC(=O)[C@H](CCC(=O)O)NC(=O)[C@H](CC(C)C)NC(=O)[C@H](Cc1ccc(O)cc1)NC(=O)[C@H](CO)NC(=O)[C@H](CO)NC(=O)[C@@H](NC(=O)[C@H](CC(=O)O)NC(=O)[C@H](CO)NC(=O)[C@@H](NC(=O)[C@H](Cc1ccccc1)NC(=O)[C@@H](NC(=O)CNC(=O)[C@H](CCC(=O)O)NC(=O)C(C)(C)NC(=O)[C@@H](N)Cc1cnc[nH]1)[C@@H](C)O)[C@@H](C)O)C(C)C)C(=O)N[C@@H](C)C(=O)N[C@@H](Cc1c[nH]c2ccccc12)C(=O)N[C@@H](CC(C)C)C(=O)N[C@H](C(=O)N[C@@H](CCCNC(=N)N)C(=O)NCC(=O)N[C@@H](CCCNC(=N)N)C(=O)NCC(=O)O)C(C)C [Semaglutide, reference compound]

Compound: liraglutide
- Drug exposure with impaired liver function [4]: not increased
